High-throughput results from PubChem BioAssay.
PLC-gamma1 inh: PLC-gamma1 enzyme inhibitors, primary screen, biochemical, fluorescence, purified enzyme | 1-phosphatidylinositol 4,5-bisphosphate phosphodiesterase gamma-1 (Homo sapiens), P19174 | fluorogenic substrate | inhibition, % at 12.2 µM | actives 0.84% (n = 370,000); in the data active = inhibition above about 9.5%
ASAP1 inh: inhibitors of human ASAP1 ArfGAP activity, primary screen, biochemical, fluorescence polarization | Arf-GAP with SH3 domain, ANK repeat and PH domain-containing protein 1 (Homo sapiens), … | ASAP1-stimulated ARF1 GTP hydrolysis, GDP FP detection | inhibition, % at 16.5 µM | actives 0.19% (n = 360,000) | AID 624377, 2012; in the data active = inhibition above about 25%;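 note: 0% = vehicle with enzyme and substrate and 100% = no enzyme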
sPLA2-III inh: human group III sPLA2 inhibitors, primary screen, biochemical, QFRET, BODIPY PC-A2 liposome substrate. actives 0.56% (n = 370,000). inhibition, % at 12.2 µM. QFRET BODIPY PC-A2 liposome hydrolysis, fluorescence. Group 3 secretory phospholipase A2 (Homo sapiens), Q9NZ20. AID 743126, 2013;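 active = inhibition above mean plus 3 SD of compounds lying within the high and low control bounds, cut at about 19% in these data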;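 note: 0% = median of test compound wells and 100% = no enzyme DMSO wells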
Target sequence (Q9NZ20 whole entry, looked up): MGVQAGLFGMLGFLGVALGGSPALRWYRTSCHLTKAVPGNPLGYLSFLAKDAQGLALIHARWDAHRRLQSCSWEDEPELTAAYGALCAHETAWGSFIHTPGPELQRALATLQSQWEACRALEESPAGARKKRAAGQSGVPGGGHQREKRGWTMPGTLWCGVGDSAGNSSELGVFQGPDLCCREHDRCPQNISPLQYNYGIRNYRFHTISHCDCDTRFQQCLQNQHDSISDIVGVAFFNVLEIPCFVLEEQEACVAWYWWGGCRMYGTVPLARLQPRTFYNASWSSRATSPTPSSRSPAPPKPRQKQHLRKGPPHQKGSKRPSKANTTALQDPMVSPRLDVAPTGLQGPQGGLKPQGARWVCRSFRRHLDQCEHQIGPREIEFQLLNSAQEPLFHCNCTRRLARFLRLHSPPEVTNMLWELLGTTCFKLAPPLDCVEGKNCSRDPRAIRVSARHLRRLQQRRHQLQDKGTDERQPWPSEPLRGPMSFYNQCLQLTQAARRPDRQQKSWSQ
ARFGAP1 inhibitor: inhibitors of rat ARFGAP1 GAP activity, primary screen, biochemical, fluorescence polarization, GDP tracer; actives 0.26% (n = 360,000); ADP-ribosylation factor GTPase-activating protein 1 (Rattus norvegicus), Q62848; AID 651572, 2012; inhibition, % at 16.5 µM; Arfgap1-stimulated ARF1 GTP hydrolysis, GDP FP detection;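 active = inhibition above a per-plate limit, mean inhibition of low control wells plus 3 SD, cut at about 25% in these data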;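 note: 0% = DMSO wells with enzyme and 100% = wells lacking Arfgap1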
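Material: rat Arfgap1 catalytic domain, aa 1-136; also added: human ARF1(Δ1-17)-GTP substrate; compound dosing: one concentration, 16.5 µM, DMSO 1.26%; incubation: GTP hydrolysis reaction 2 h at 25 °C; measured by: Tracer-displacement fluorescence polarization with EDTA stop, 620/688 nm; evaluation: % inhibition from polarization; repeats: one replicate per compound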
PLC-beta3 inh: human PLC-beta3 inhibitors, primary screen, biochemical, fluorescence; actives 0.18% (n = 370,000); 1-phosphatidylinositol 4,5-bisphosphate phosphodiesterase beta-3 (Homo sapiens), Q01970; inhibition, % at 12.2 µM; Purified PLC-beta3, fluorogenic substrate; in the data active = inhibition above about 11%;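 note: 0% = median of compound wells on plate and 100% = full blocker control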
sPLA2 confirm: human group III sPLA2 inhibitors, confirmation, biochemical, QFRET, triplicate; shares compounds with sPLA2-III inh; recombinant hGIII-sPLA2, BODIPY PC-A2 QFRET fluorescence; inhibition, % at 12.2 µM; actives 34% (n = 2,000); AID 743280, 2014;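 active = mean inhibition across triplicates above the hit cutoff set in the earlier primary screen, cut at about 19% in these data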;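 note: 0% = enzyme with DMSO and 100% = DMSO wells lacking enzyme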
BODIPY interf: 535nm fluorescence optical interference, confirmation, artefact control for HGIII-sPLA2 inhibitor project, biochemical, QFRET | shares compounds with sPLA2-III inh | inhibition, % at 12.2 µM | actives 8.5% (n = 2,000) | BODIPY FL product fluorescence interference;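 active = average inhibition above the solvent-only control mean plus 3 SD, cut at about 6% in these data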;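 note: 0% = DMSO with substrate plus product and 100% = DMSO with substrate alone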
Starred values were filed as active, the others as inactive; i = inactive; nt = no result given. Most compounds without a hit are left out; they make up all but 1.9% or so of the library.

SMILES	PLC-gamma1 inh	ASAP1 inh	sPLA2-III inh	ARFGAP1 inhibitor	PLC-beta3 inh	sPLA2 confirm	BODIPY interf
CCCCn1c(N)c(N(CCOC)C(=O)C2CCN(S(=O)(=O)c3ccc(C)cc3)CC2)c(=O)[nH]c1=O	1	-2	22*	-6	-8	4	-14
CCOC(=O)c1c(C)[nH]c(C(=O)COC(=O)/C=C/c2cccc(OC)c2OC)c1C	-3	-4	18	9	0	nt	nt
Cc1ccc(O)c(N=Nc2nccs2)c1	1	-5	25*	-8	-1	19	9.9*
O=C(Nc1ccc(F)cc1F)c1cccn1-c1ncc(C(F)(F)F)cc1Cl	-2	-3	2	3	3	nt	nt
O=C(NC(=S)Nn1cnnc1)c1cccc(Br)c1	-1	9	22*	11	-9	4	-2
O=C(O)c1cc(O)ccc1N=Nc1ccccc1	5	7	20*	3	-6	-2	-4
CCCCn1c(-c2csc(CC)c2)n[nH]c1=S	-2	-17	20*	-12	-5	25*	-2
Cc1ccc(S(=O)(=O)NC(=O)C2(C)CCN2C(=O)Cc2cccs2)cc1 (stereo not given)	-1	-4	16	-2	1	nt	nt
CC(=O)NC(Cc1ccc2c(c1)OCO2)C(=O)N1CCCC1 (stereo not given)	2	nt	6	nt	1	nt	nt
CCn1c(=N)n(CC(O)c2ccco2)c2ccccc21 (stereo not given)	-3	-6	6	0	-4	nt	nt
CN(/N=C/c1ccc2c(c1)OCO2)c1ccccc1	1	6	23*	-4	-1	41*	6.6*
Oc1ccccc1N=Nc1nc(-c2ccccc2)c(-c2ccccc2)[nH]1	7	7	28*	12	2	14	16*
COc1ccccc1OCC(=O)Nn1c(=S)[nH]c2ncccc2c1=O	1	-1	24*	1	-1	8	-4
COc1ccc(NC(=S)Nc2ccc3nccnc3c2)cc1	-445	3	23*	16	i	5	-3
COc1cccc(-n2c(SCC(N)=O)nnc2-c2ccncc2)c1	1	6	8	6	5	nt	nt
CC(C)(C)c1ccc(-c2n[nH]c(=S)n2Cc2ccccc2)cc1	-2	8	0	-3	-3	nt	nt
Cc1ccc(Cn2c(N)c(S(=O)(=O)c3cccs3)c3nc4ccccc4nc32)cc1	-15	-5	1	-9	-33	nt	nt
Cc1ccc(S(=O)(=O)N2c3ccc(F)cc3C[C@H]2CSc2ccccc2)cc1	3	nt	-1	nt	1	nt	nt
CCCCCCCCNC(=O)c1cccnc1SCC(=O)Nc1ccc(OC)cc1OC	2	9	22*	5	-2	-9	-41
CCOc1ccccc1N(CC(=O)Nc1ccc(S(=O)(=O)N2CCOCC2)cc1)S(=O)(=O)c1ccc(Cl)cc1	0	-7	23*	11	0	-5	-4
CCOc1ccc(-n2c(SCC(=O)Nc3ccc4c(c3)OCCO4)nnc2-c2ccncc2)cc1	-3	nt	1	nt	1	nt	nt
COc1ccccc1CCNC(=O)c1cnn2c(C(F)F)cc(C)nc12	-16	-11	12	4	-24	nt	nt
COC(=O)[C@]12C[C@H](CC(=O)N3CCC(c4ccccc4)CC3)C(=O)N(Cc3ccc(Cl)cc3Cl)C1=C[C@H](C(C)(C)C)O[C@@H]2C	3	nt	0	nt	1	nt	nt
CC1CCCCN1C(=O)N[C@@H](Cc1ccccc1)C(=O)O (stereo not given in full)	4	-5	0	-3	1	nt	nt
COc1cccc(Nc2nc(C(C)N)cs2)n1 (stereo not given)	2	-8	13	-3	2	nt	nt
O=C(NCC1CCCO1)C(=O)NCC(c1ccco1)N1CCN(c2ccc(F)cc2)CC1 (stereo not given)	1	0	21*	7	0	3	-18
